# RGS4 block = inhibitors of human RGS4. B-score at 10 µM. HEK293 M3R/RGS4 inducible, Fluo-4 calcium flux; hits give high values; triggered by carbachol at its EC20. P49798. hit rate 0.45% among 310,000;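 active = B-score, a plate-corrected calcium signal, over three deviations above library mean, with baseline fluorescence within five deviations of library mean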;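 note: RGS4 expression induced by doxycycline in cells with stable M3 receptor; B-score is computed from the integrated fluorescence ratio over baseline after carbachol; higher B-score means a larger calcium signal and so more RGS4 inhibition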
# RGS4 act = RGS4 potentiation or activation; HEK293 M3R/inducible RGS4, carbachol calcium flux Fluo4; hits give low values; B-score at 10 µM; hit rate 0.92% among 310,000;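 active = B-score of the integrated calcium signal more than 4 SD below the library mean, with starting fluorescence not abnormally high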;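 note: negative B-score means reduced calcium response which marks RGS4 activation or potentiation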
#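 Detection: kinetic calcium fluorescence imaging with Fluo4-AM dye, 2 µM / Material: HEK293 cells with stable M3R and inducible RGS4 / Schedule: recording 10 s baseline at 1 Hz, 100 s post-agonist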
# MrgX1 antag = human MrgX1 receptor antagonism, primary screen; Q96LB2; MRGX1-HEK293 calcium flux, Fluo-4, BAM8-22 antagonism; hits give low values; B-score at 10 µM; hit rate 1.3% among 310,000;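 active = calcium-response B-score plate-corrected more than 3 library SD below zero, starting fluorescence within 5 deviations, no agonist response on first addition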;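 note: peak minus trough fluorescence over baseline after final BAM8-22 challenge near maximal dose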
# Target sequence (Q96LB2 whole entry, looked up): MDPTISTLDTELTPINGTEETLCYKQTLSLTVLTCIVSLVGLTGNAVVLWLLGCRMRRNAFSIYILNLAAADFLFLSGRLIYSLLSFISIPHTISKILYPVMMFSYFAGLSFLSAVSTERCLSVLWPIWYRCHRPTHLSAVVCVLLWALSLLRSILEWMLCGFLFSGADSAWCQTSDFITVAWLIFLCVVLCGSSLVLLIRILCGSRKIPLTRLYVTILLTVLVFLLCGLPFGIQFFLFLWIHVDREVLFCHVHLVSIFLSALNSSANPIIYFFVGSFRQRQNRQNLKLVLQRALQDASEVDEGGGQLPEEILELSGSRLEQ
# MrgX1 agonist = human MrgX1 receptor agonism, primary screen. Q96LB2. MrgX1-HEK293 cells, Fluo-4 calcium fluorescence, agonist mode; hits give high values. B-score at 10 µM. hit rate 0.44% among 310,000. AID 588627;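 active = calcium response B-score plate-corrected fluorescence ratio at least 3 library SD, with starting fluorescence B-score inside 5 SD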
#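 System – MrgX1-expressing HEK293 cells · Incubation – cells plated overnight, dye loaded 0.5 h 37 °C, 0.5 h room temperature · Technique – kinetic Fluo-4 NW fluorescence of intracellular calcium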
# MrgX1 allo act = human MrgX1 positive allosteric modulation, primary screen; Q96LB2; MrgX1-HEK293, Fluo-4 calcium flux, FDSS; hits give high values; hit rate 0.63% among 310,000; B-score at 10 µM;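 active = plate-corrected calcium response at least 3 library SD above typical, normal starting fluorescence, not activating the receptor alone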;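 note: compound read alongside a low EC10 to EC30 dose of BAM8-22 agonist; peak minus trough fluorescence over baseline measured at the second addition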
# MrgX1 antag conf = human MrgX1 receptor antagonism, re-confirmation screen. MrgX1-HEK293, BAM8-22 calcium flux, Fluo-4; hits give low values. AID 602420. remaining BAM8-22 calcium response % of control (hits give low values), % at 10 µM. shares compounds with MrgX1 antag. hit rate 19% among 2,300;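 active = remaining agonist calcium response no higher than 100% minus 3 SD of agonist-only control wells, with starting fluorescence near control levels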;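 note: agonist BAM8-22 given at a near maximal EC90 to ECmax level; peak minus minimum fluorescence divided by baseline after agonist addition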
# HEK293 Ca flux = activity in parental HEK293 cells lacking MrgX1; Fluo-4 calcium fluorescence, FDSS; fluorescence ratio F(max-min)/F0 at 10 µM; hit rate 2% among 4,000; shares compounds with MrgX1 antag; AID 624111;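 active = duplicate-averaged calcium fluorescence ratio at least three times the standard deviation of buffer wells, a nonspecific response in parental cells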
# HEK293 Ca counter = MrgX1 allosteric activator counter-screen hit in parental HEK293 cells | parental HEK293 calcium flux, Fluo-4 fluorescence ratio; hits give high values | shares compounds with MrgX1 antag | fluorescence ratio F(max-min)/F0 at 10 µM | AID 624114 | hit rate 0.4% among 4,000;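 active = calcium fluorescence ratio, averaged over duplicates, at least 3 SD of the buffer-well ratio, meaning a nonspecific response in receptor-free cells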;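 note: untransfected parental HEK293 lacking MrgX1 used as counterscreen for MrgX1 allosteric activators; fluorescence change taken during the second addition on a kinetic imager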
# HEK293 Ca cntr2 = counter-screen for MrgX1 activators: effect in parental HEK293 cells. fluorescence ratio F(max-min)/F0 at 10 µM. shares compounds with MrgX1 antag. Fluo-4 calcium fluorescence (FDSS); hits give high values. hit rate 8.7% among 4,000;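 active = calcium fluorescence ratio at least three times the spread of buffer wells, meaning a non-specific response in parental cells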
# * = called active by the depositor; i = inactive; / = no result given. An excerpt weighted towards active compounds, which were near 3.5% of everything screened.
SMILES,RGS4 block,RGS4 act,MrgX1 antag,MrgX1 agonist,MrgX1 allo act,MrgX1 antag conf,HEK293 Ca flux,HEK293 Ca counter,HEK293 Ca cntr2
COCCNC(=O)c1ccc2c(=O)n(CCOC)c(=O)[nH]c2c1,i,i,-6.19*,i,i,i,i,i,i
CCN1CCN(C(=O)CCc2nnc(CCc3ccc(OC)cc3)o2)[C@@H](C)C1=O,i,i,i,i,i,/,/,/,/
O=C(C1CCCN(Cc2ccc3c(c2)OCO3)C1)N1CCCC1 (stereo not drawn),i,i,i,i,i,/,/,/,/
COC(=O)c1ccc(C(=O)OC)c(NC(=O)COC(=O)c2ccccc2OC)c1,i,i,-6.69*,i,i,83.6%*,i,i,i
O=C(CNC(=O)C1CCCCC1)NC1CCCCC1,i,i,-4.69*,i,i,i,i,i,i
O=C1CCC(=O)N1CN(C(=O)c1ccco1)c1ccccc1,i,i,-6.58*,i,i,i,i,i,i
N/C(=N\OC(=O)c1cccnc1)c1ccccc1Cl,i,i,i,i,i,/,/,/,/
COc1ccc(CCN(C)C(=S)Nc2cccc(C)c2)cc1OC,i,i,i,i,i,/,/,/,/
c1coc(C2Nc3ccccc3-c3nc4ccccc4n32)c1 (stereo not drawn),i,i,-6.32*,i,i,i,i,i,i
CC(NC(=O)CSc1nc2ccc(N)cc2s1)c1ccccc1 (stereo not drawn),i,i,-5.53*,i,i,i,i,i,i
CCOC(=O)c1nnc(-c2ccccc2)nc1N1CCSCC1,i,i,-5.58*,i,i,i,i,i,i
CCN(C(=O)Cc1c(C(=O)O)n(C)c2ccccc12)c1ccc(F)cc1,i,i,-5*,i,i,i,i,i,i
Nc1ncnc2c1ncn2CCN1CCCCC1,i,i,-5.72*,i,i,i,i,i,i
Cc1ccccc1NC(=S)NCc1ccc2c(c1)cc(C)n2C,i,i,-5.34*,i,i,i,i,i,i
CCC(=O)Nc1ccc(NC(=S)Nc2ccccc2)cc1,i,i,-4.76*,i,i,i,i,i,i
Cc1nn(C)c(C)c1CNC(=O)c1nn2c(c1Cl)NC(c1cccs1)CC2C(F)(F)F (stereo not drawn),i,i,-8.71*,i,i,i,i,i,i
O=C(COC(=O)c1cc([N+](=O)[O-])ccc1NCCO)Nc1cccc(S(=O)(=O)N2CCCC2)c1,i,i,i,i,i,/,/,/,/
CCOC(=O)C[C@H]1c2cc(F)ccc2S(=O)(=O)N1C1CCCCC1,i,i,-6.42*,i,i,i,i,i,i
O=C(COc1ccccc1)OCC(=O)N1CCCc2ccccc21,i,i,-6.15*,i,i,i,i,i,i
CCOc1ccc(OCCCC(=O)N(C)CC(=O)Nc2ccc(N3CCOCC3)cc2)cc1,i,i,i,i,i,/,/,/,/
O=C(CSc1nnc(-c2ccccc2NC(=O)c2ccccc2)o1)OC1CCCCC1,i,i,i,i,i,/,/,/,/
CCOC(=O)C1CN(S(=O)(=O)c2ccc(C)cc2)c2cc(S(=O)(=O)CC)ccc2O1 (stereo not drawn),i,i,-4.83*,i,i,i,i,i,i
COc1cccc(/C=C/C(=O)NCc2ccc(S(N)(=O)=O)cc2)c1,i,i,i,i,i,/,/,/,/
